Test results from article PMC6923798 (Bioorganic chemistry, 2018).
Read-outs that look alike come from different tables or passages of the source.

Key:
KG-1a = test: MTT anti-proliferative assay; format: cell-based, human; settings: read-out: IC50 ± SD, KG-1a
EGFR = EGFR (Homo sapiens, UniProt P00533); test: EGFR kinase assay; format: biochemical
K-562 = test: MTT anti-proliferative assay; format: cell-based, human; settings: read-out: IC50 ± SD, K-562
Jurkat = test: MTT anti-proliferative assay; format: cell-based, human; settings: read-out: IC50 ± SD, Jurkat
STAT3 = STAT3 activation assay; format: cell-based, human; settings: K-562 cells, 10 μM, 24 h, nuclear extracts
Outline: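 K562 cells seeded overnight in 10 cm plates, then given vehicle, test compound (10 μM) or WP1066 (positive control) for 24 h. Nuclear fractions extracted by kit. STAT3 activation measured in nuclear extracts by TransAM STAT3 ELISA per manufacturer. Mean ± SD of three independent experiments, each in triplicate.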

[1] = system: full NCI panel of 60 cell lines; test: NCI in vitro one dose anticancer assay; format: cell-based, human; settings: 48 h; for inhibition at 10 µM: Homo sapiens, 60 cell, read-out: Mean growth inhibition %
Outline: (§1)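 NCI protocol. Test compound added once at 10−5 M to ~60 human tumour lines from nine subpanels. Incubated 48 h at 37 °C, 5% CO2, 95% air, 100% relative humidity. Endpoint by sulforhodamine B protein staining with spectrophotometric absorbance. Growth of treated cells reported as percent of untreated cells.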

c-Src = c-Src (Homo sapiens, UniProt P12931); test: Src kinase assay; format: biochemical
IL-6 = IL-6 ELISA in K-562 cells; format: cell-based, human; settings: Homo sapiens, K562, 24 h, read-out: IL-6 protein levels (% of control)
Outline: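 K-562 cells exposed 24 h to vehicle (DMSO), test compound at 10 μM or dexamethasone (positive control). IL-6 secreted into cell-free supernatant quantified by human IL-6 ELISA kit. Expressed as % of vehicle control, mean ± SD of three independent experiments, each in triplicate. Time course: in 12-well plates, medium changed when compound (10 μM) added, and media sampled at 0, 1, 4, 8, 12, 24, 48 h.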

SR cell line = test: NCI in vitro one dose anticancer assay; format: cell-based; settings: Homo sapiens, 48 h, read-out: % growth inhibition
Outline: as §1

K-562 cell line = test: NCI in vitro one dose anticancer assay; format: cell-based; settings: Homo sapiens, K562, 48 h, read-out: % growth inhibition
Outline: as §1

RPMI-8226 cell line = test: NCI in vitro one dose anticancer assay; format: cell-based; settings: Homo sapiens, RPMI-8226, 48 h, read-out: % growth inhibition
Outline: as §1

MOLT-4 cell line = test: NCI in vitro one dose anticancer assay; format: cell-based; settings: Homo sapiens, MOLT-4, 48 h, read-out: % growth inhibition
Outline: as §1

Sequence of c-Src (P12931 whole entry): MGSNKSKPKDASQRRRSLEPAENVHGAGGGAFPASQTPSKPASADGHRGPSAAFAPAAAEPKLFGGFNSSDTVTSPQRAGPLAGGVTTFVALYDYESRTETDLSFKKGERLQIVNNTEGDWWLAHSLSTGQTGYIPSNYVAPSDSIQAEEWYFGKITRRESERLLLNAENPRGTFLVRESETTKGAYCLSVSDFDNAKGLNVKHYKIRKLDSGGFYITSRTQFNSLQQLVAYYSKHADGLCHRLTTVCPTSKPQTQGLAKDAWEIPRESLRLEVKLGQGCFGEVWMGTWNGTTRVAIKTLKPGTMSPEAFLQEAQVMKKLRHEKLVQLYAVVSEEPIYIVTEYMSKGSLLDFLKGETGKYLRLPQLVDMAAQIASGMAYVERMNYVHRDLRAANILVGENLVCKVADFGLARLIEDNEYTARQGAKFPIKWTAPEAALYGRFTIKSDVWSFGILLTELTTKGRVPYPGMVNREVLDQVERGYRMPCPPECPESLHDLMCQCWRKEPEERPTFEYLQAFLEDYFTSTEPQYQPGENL
Sequence of EGFR (P00533 25-1210): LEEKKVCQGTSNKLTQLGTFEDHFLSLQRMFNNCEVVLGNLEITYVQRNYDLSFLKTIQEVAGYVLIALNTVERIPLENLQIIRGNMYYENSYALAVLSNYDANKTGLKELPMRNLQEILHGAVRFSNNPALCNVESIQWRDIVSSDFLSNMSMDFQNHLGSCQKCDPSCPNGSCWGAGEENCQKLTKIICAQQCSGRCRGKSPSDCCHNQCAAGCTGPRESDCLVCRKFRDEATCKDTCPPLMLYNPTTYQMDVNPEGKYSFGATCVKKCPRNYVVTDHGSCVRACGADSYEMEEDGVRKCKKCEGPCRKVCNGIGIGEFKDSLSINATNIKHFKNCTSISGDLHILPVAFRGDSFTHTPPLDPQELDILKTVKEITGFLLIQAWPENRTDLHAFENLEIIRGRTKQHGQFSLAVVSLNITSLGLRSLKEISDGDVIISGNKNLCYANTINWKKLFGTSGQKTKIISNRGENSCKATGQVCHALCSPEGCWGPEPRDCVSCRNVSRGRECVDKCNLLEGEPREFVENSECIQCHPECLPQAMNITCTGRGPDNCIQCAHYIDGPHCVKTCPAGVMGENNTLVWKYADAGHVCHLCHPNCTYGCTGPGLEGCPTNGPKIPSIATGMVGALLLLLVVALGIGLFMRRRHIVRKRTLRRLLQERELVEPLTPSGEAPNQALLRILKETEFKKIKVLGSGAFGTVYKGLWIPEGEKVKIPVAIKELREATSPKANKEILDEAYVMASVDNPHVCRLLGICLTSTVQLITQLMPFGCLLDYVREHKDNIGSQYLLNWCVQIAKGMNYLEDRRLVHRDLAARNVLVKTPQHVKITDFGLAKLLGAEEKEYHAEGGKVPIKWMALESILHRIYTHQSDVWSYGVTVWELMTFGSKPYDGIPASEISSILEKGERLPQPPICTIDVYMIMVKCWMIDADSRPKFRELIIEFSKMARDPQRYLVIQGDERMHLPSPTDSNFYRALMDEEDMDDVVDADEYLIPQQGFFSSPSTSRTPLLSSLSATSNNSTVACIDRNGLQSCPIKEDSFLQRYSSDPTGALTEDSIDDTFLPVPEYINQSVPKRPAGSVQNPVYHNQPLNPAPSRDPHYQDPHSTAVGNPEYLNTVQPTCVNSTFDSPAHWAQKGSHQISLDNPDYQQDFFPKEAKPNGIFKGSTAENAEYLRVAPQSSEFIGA

IC50 (EGFR; read-out: EGFR (IC50 μM), PGT substrate, ATP 50 μM)	IC50 (K-562; MTT, 24 h treatment)	IC50 (Jurkat; MTT, 24 h treatment)	IC50 (c-Src; read-out: Src (IC50 μM), PGT substrate, ATP 50 μM)	IC50 (EGFR)	IC50 (K-562; Homo sapiens, K562, 24 h)	IC50 (Jurkat; Homo sapiens, Jurkat, 24 h)	IC50 (c-Src)	Structure (SMILES)	IC50 (KG-1a; MTT, 24 h treatment)	inhibition of STAT3 activation (STAT3)	Mean growth inhibition % ([1]; 10 μM, SRB, mean over NCI 60 cell line panel)	IC50 (KG-1a; Homo sapiens, KG-1a, 24 h)	activity at 10 µM (IL-6)	inhibition at 10 µM [1]	inhibition at 10 µM (SR cell line)	inhibition at 10 µM (K-562 cell line)	inhibition at 10 µM (RPMI-8226 cell line)	inhibition at 10 µM (MOLT-4 cell line)
1.23 ± 0.25 µM	7.21 ± 0.35 µM	8.47 ± 1.03 µM	4.5 ± 1.2 µM					O=C(CSc1nnc(-c2ccccc2)o1)Nc1ccc(C(=O)C=Cc2ccccc2)cc1 [Compound 8a, N-(4-(3-Phenyl)acryloyl)phenyl-2-((5-phenyl-1,3,4-oxadiazol-2-yl)thio)-acetamide]	8.85 ± 0.22 µM	most effective	37.77%							
				2.35 ± 0.95 µM	10.2 ± 0.94 µM	13.15 ± 0.08 µM	6.24 ± 0.86 µM	COc1ccc(-c2nnc(SCC(=O)Nc3ccc(C(=O)C=Cc4cc(OC)c(OC)c(OC)c4)cc3)o2)cc1 [Compound 8n, 2-(5-(4-Methoxyphenyl)-1,3,4-oxadiazol-2-ylthio)-N-(4-(3-(3,4,5-tri-methoxyphenyl)acryloyl)phenyl)acetamide]		most effective		16 ± 0.96 µM	20 to 23%	27.3%	32.9 to 160%	35.8 to 152%		
				13.3 ± 0.65 µM	16.1 ± 1.08 µM	17.2 ± 0.79 µM	13.7 ± 0.89 µM	COc1ccc(-c2nnc(SCC(=O)Nc3ccc(C(=O)C=Cc4ccc(Cl)cc4)cc3)o2)cc1OC [Compound 8p, N-(4-(3-(4-chlorophenyl)acryloyl)phenyl)-2-((5-(3,4-dimethoxyphenyl)-1,3,4-oxadiazol-2-yl)thio)acetamide]		moderate activities		22.5 ± 1.07 µM	30 to 75%	28.2%	32.9 to 160%		31.3 to 144%	31.9 to 108%
				12.3 ± 0.8 µM	15.1 ± 0.25 µM	25.1 ± 0.45 µM	15.3 ± 1.25 µM	COc1ccc(-c2nnc(SCC(=O)Nc3ccc(C(=O)C=Cc4cc(OC)c(OC)c(OC)c4)cc3)o2)cc1OC [Compound 8s, 2-((5-(3,4-Dimethoxyphenyl)-1,3,4-oxadiazol-2-yl)thio)-N-(4-(3-(3,4,5-trimethoxyphenyl)acryloyl)phenyl)acetamide]		moderate activities		32.1 ± 0.64 µM	30 to 75%		32.9 to 160%	35.8 to 152%	31.3 to 144%	
